pEC50: −log10 of the molar value.
Assays:
MT4 [1] = experiment: Activity against HIV-1 in MT-4 cells (in vitro); type: functional, cell-based; conditions: Homo sapiens
In short: (§1)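 MT-4 cells at 5 × 10⁵/mL infected with HIV-1 (IIIB) or HIV-2 (ROD) at about 100 CCID50/mL and exposed to compound dilutions. After 5 days, viable cells counted by trypan blue staining. EC₅₀ is the concentration protecting cells against viral cytopathogenicity by 50%. Mean of two to four independent experiments.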

CCRF-CEM [2] = experiment: Cytotoxic concentration against CEM cells (in vitro); type: functional; conditions: Homo sapiens
In short: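 Mock-infected CEM cultures exposed to compound dilutions alongside the antiviral assay and scored at day 4. CC₅₀ is the concentration reducing cell number by 50%.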

CCRF-CEM [3] = experiment: Activity against HIV-2 in CEM cells (in vitro); type: functional, cell-based; conditions: Homo sapiens
In short: (§2)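 Cells at 5 × 10⁵/mL infected with HIV-1 (IIIB) or HIV-2 (ROD) at about 100 CCID50/mL, then mixed with dilutions of test compound. After 4 days, giant cell formation scored microscopically. EC₅₀ is the concentration cutting giant cells by 50%. Mean of two to four independent experiments.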

MT4 [4] = experiment: Activity against HIV-2 in MT-4 cells (in vitro); type: functional, cell-based; conditions: Homo sapiens; in short: as §1
MT4 [5] = experiment: Cytotoxic concentration against MT-4 cells (in vitro); type: functional; conditions: Homo sapiens
In short: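 Mock-infected MT-4 cultures (5 × 10⁵ cells/mL) exposed to compound dilutions for 5 days. Viable cells counted by trypan blue. CC₅₀ is the concentration reducing viable cell number by 50%.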

CCRF-CEM [6] = experiment: Activity against HIV-1 in CEM cells (in vitro); type: functional, cell-based; conditions: Homo sapiens; in short: as §2
CEM-TK(-) (Homo sapiens) = experiment: Activity against HIV-1 in CEM/TK cells (in vitro)
CCRF-CEM [7] = experiment: Compound was tested for activity against HIV-2 in CEM cells; type: functional, cell-based; conditions: Homo sapiens; in short: as §2

| Compound | pEC50 (CCRF-CEM [3]) | pEC50 (CCRF-CEM [6]) | pEC50 (CEM-TK(-) (Homo sapiens)) | pEC50 (CCRF-CEM [7]) | pEC50 (MT4 [1]) | CC50 (CCRF-CEM [2]) | pEC50 (MT4 [4]) | CC50 (MT4 [5]) |
| --- | --- | --- | --- | --- | --- | --- | --- | --- |
| Cc1cn([C@H]2C=C[C@@H](CO)O2)c(=O)[nH]c1=O [STAVUDINE] | 6.11 | 6.10 | 4.48 | – | 6.19 | 174 µM | 6.11 | 19 µM |
| COC(=O)C(NP(=O)(OCC1C=CC(n2cc(C)c(=O)[nH]c2=O)O1)Oc1ccccc1)C(C)C (stereo not drawn) | 4.90 | 4.90 | 5.40 | – | 5.45 | > 250 µM | 4.95 | > 250 µM |
| COC(=O)C(CC(C)C)NP(=O)(OCC1C=CC(n2cc(C)c(=O)[nH]c2=O)O1)Oc1ccccc1 (stereo not drawn) | – | 5.96 | 6.40 | 5.65 | 6.70 | > 250 µM | 6.33 | 61.5 µM |
| CCOP(=O)(NC(C)C(=O)OC)OCC1C=CC(n2cc(C)c(=O)[nH]c2=O)O1 (stereo not drawn) | 3.62 | 4.32 | 4.32 | – | 4.55 | > 250 µM | 4.20 | > 250 µM |
| COC(=O)CNP(=O)(OCC1C=CC(n2cc(C)c(=O)[nH]c2=O)O1)Oc1ccccc1 (stereo not drawn) | 5.22 | 5.22 | 5.15 | – | 5.87 | > 250 µM | 5.17 | > 250 µM |
| COC(=O)C(C)NP(=O)(OC[C@@H]1C=C[C@H](n2cc(C)c(=O)[nH]c2=O)O1)Oc1ccccc1 (stereo partly drawn) | 6.70 | 6.74 | 7.12 | – | 7.18 | 100 µM | 7.17 | > 100 µM |
| COC(=O)C(C)NP(=O)(OC)OCC1C=CC(n2cc(C)c(=O)[nH]c2=O)O1 (stereo not drawn) | 4.30 | 4.70 | < 3.60 | – | 4.60 | > 250 µM | 4.29 | > 250 µM |
| Cc1cn([C@H]2C[C@H](N=[N+]=[N-])[C@@H](CO)O2)c(=O)[nH]c1=O [ZIDOVUDINE] | – | – | < 4.00 | – | – | > 500 µM | – | 6 µM |
| COC(=O)C(C)NP(=O)(OCC1C=CC(n2cc(C)c(=O)[nH]c2=O)O1)Oc1c(F)c(F)c(F)c(F)c1F (stereo not drawn) | 5.43 | 5.60 | 5.07 | – | 5.76 | 115 µM | 5.39 | 82.2 µM |

Further molecules by rising pEC50 (CEM-TK(-) (Homo sapiens)), results first:

| pEC50 (CCRF-CEM [3]) | pEC50 (CCRF-CEM [6]) | pEC50 (CEM-TK(-) (Homo sapiens)) | pEC50 (CCRF-CEM [7]) | Compound | pEC50 (MT4 [1]) | CC50 (CCRF-CEM [2]) | pEC50 (MT4 [4]) | CC50 (MT4 [5]) |
| --- | --- | --- | --- | --- | --- | --- | --- | --- |
| 5.87 | 6.10 | 6.48 | – | COC(=O)C(Cc1ccccc1)NP(=O)(OCC1C=CC(n2cc(C)c(=O)[nH]c2=O)O1)Oc1ccccc1 (stereo not drawn) | 6.72 | 216 µM | 6.42 | 34.1 µM |
| 6.10 | 6.22 | 6.48 | – | COC(=O)C(CCSC)NP(=O)(OCC1C=CC(n2cc(C)c(=O)[nH]c2=O)O1)Oc1ccccc1 (stereo not drawn) | 6.64 | > 250 µM | 6.42 | 22 µM |
| 6.82 | 6.82 | 6.96 | – | COC(=O)C(C)NP(=O)(OC[C@@H]1C=C[C@H](n2cc(C)c(=O)[nH]c2=O)O1)Oc1cccc(C(F)(F)F)c1 (stereo partly drawn) | 7.34 | 29.8 µM | 6.96 | 9.75 µM |
| 6.82 | 6.96 | 6.96 | – | COC(=O)C(C)NP(=O)(OCC1C=CC(n2cc(C)c(=O)[nH]c2=O)O1)Oc1cc(Cl)cc(Cl)c1 (stereo not drawn) | 7.43 | 26.9 µM | 6.92 | 10.5 µM |
| 6.80 | 7.15 | 7.22 | – | CCc1ccc(OP(=O)(NC(C)C(=O)OC)OCC2C=CC(n3cc(C)c(=O)[nH]c3=O)O2)cc1 (stereo not drawn) | 7.24 | 60 µM | 7.20 | > 100 µM |
| 7.26 | 7.40 | 7.60 | – | COC(=O)C(C)NP(=O)(OCC1C=CC(n2cc(C)c(=O)[nH]c2=O)O1)Oc1ccc(Br)cc1Br (stereo not drawn) | – | 16 µM | – | – |

From ChEMBL document CHEMBL1129557, “Aryl phosphoramidate derivatives of d4T have improved anti-HIV efficacy in tissue culture and may act by the generation of a novel intracellular metabolite” (J Med Chem, 1996)
